Assay results taken from ChEMBL document CHEMBL1152434, “Probing the fibrate binding specificity of rat liver fatty acid binding protein” (J Med Chem, 2009).
pKd: −log10 of the molar value. Active and inactive are the calls of the source. No cut-off for these calls is given here.

Columns and labels:
[1] = target: T1, Fatty acid-binding protein, liver (Rattus norvegicus) (UniProt P02692); test: Binding affinity to rat recombinant L-FABP high affinity site expressed in Escherichia coli BL21(DE3) assessed as occupancy at a drug-protein molar ratio of 3:1 by NMR chemical shift perturbation method
T1 sequence (whole entry): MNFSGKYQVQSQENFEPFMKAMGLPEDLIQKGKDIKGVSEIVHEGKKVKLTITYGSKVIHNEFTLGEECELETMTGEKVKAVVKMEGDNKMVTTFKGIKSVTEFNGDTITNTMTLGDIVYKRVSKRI

[2] = target: T1, Fatty acid-binding protein, liver (Rattus norvegicus); test: Binding affinity to rat recombinant L-FABP low affinity site expressed in Escherichia coli BL21(DE3) assessed as occupancy at a drug-protein molar ratio of 3:1 by NMR chemical shift perturbation method
[3] = target: T2, Fatty acid-binding protein, liver (Rattus norvegicus, UniProt P02692); test: Binding affinity to rat recombinant L-FABP high affinity site expressed in Escherichia coli BL21(DE3) at 10 deg C by fluorimetric assay
T2 sequence (P02692 whole entry): T1 sequence (whole entry)
How it was run: (§1)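 Steady-state ANS displacement: the fluorescent cavity probe 1-anilino-8-naphthalene sulfonic acid is bound to recombinant rat L-FABP (15N/13C-labelled, purified from E. coli). Fibrates in DMSO are titrated directly into the protein. The fall in ANS fluorescence is plotted against free ligand. A two-site competition nonlinear fit gives EC50, converted to Ki for each site.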

[4] = target: T2, Fatty acid-binding protein, liver; test: Binding affinity to rat recombinant L-FABP high affinity site expressed in Escherichia coli BL21(DE3) at 30 deg C by fluorimetric assay; how it was run: as §1
[5] = target: T2, Fatty acid-binding protein, liver; test: Binding affinity to rat recombinant L-FABP high affinity site expressed in Escherichia coli BL21(DE3) at 25 deg C by fluorimetric assay; how it was run: as §1
[6] = target: T2, Fatty acid-binding protein, liver; test: Binding affinity to rat recombinant L-FABP high affinity site expressed in Escherichia coli BL21(DE3) at 37 deg C by fluorimetric assay; how it was run: as §1
[7] = target: T2, Fatty acid-binding protein, liver; test: Binding affinity to rat recombinant L-FABP high affinity site expressed in Escherichia coli BL21(DE3) at 20 deg C by fluorimetric assay; how it was run: as §1
[8] = target: T2, Fatty acid-binding protein, liver; test: Binding affinity to rat recombinant L-FABP high affinity site expressed in Escherichia coli BL21(DE3) at 15 deg C by fluorimetric assay; how it was run: as §1
[9] = target: T2, Fatty acid-binding protein, liver; test: Binding affinity to rat recombinant L-FABP high affinity site expressed in Escherichia coli BL21(DE3) at 5 deg C by fluorimetric assay; how it was run: as §1
[10] = target: T2, Fatty acid-binding protein, liver; test: Binding affinity to rat recombinant L-FABP high affinity site expressed in Escherichia coli BL21(DE3) at 42 deg C by fluorimetric assay; how it was run: as §1
[11] = target: T2, Fatty acid-binding protein, liver; test: Binding affinity to rat recombinant L-FABP low affinity site expressed in Escherichia coli BL21(DE3) at 37 deg C by fluorimetric assay; how it was run: as §1
[12] = target: T2, Fatty acid-binding protein, liver; test: Binding affinity to rat recombinant L-FABP low affinity site expressed in Escherichia coli BL21(DE3) at 30 deg C by fluorimetric assay; how it was run: as §1
[13] = target: T2, Fatty acid-binding protein, liver; test: Binding affinity to rat recombinant L-FABP low affinity site expressed in Escherichia coli BL21(DE3) at 20 deg C by fluorimetric assay; how it was run: as §1
[14] = target: T2, Fatty acid-binding protein, liver; test: Binding affinity to rat recombinant L-FABP low affinity site expressed in Escherichia coli BL21(DE3) at 10 deg C by fluorimetric assay; how it was run: as §1
[15] = target: T2, Fatty acid-binding protein, liver; test: Binding affinity to rat recombinant L-FABP low affinity site expressed in Escherichia coli BL21(DE3) at 15 deg C by fluorimetric assay; how it was run: as §1
[16] = target: T2, Fatty acid-binding protein, liver; test: Binding affinity to rat recombinant L-FABP low affinity site expressed in Escherichia coli BL21(DE3) at 42 deg C by fluorimetric assay; how it was run: as §1
[17] = target: T2, Fatty acid-binding protein, liver; test: Binding affinity to rat recombinant L-FABP low affinity site expressed in Escherichia coli BL21(DE3) at 25 deg C by fluorimetric assay; how it was run: as §1
[18] = target: T2, Fatty acid-binding protein, liver; test: Binding affinity to rat recombinant L-FABP low affinity site expressed in Escherichia coli BL21(DE3) at 5 deg C by fluorimetric assay; how it was run: as §1

Activity [1]	Activity [2]	pKd [3]	pKd [4]	pKd [5]	pKd [6]	pKd [7]	pKd [8]	pKd [9]	pKd [10]	pKd [11]	pKd [12]	pKd [13]	pKd [14]	pKd [15]	pKd [16]	pKd [17]	pKd [18]	SMILES
100%	85%																	CC(C)(Oc1ccc(C2CC2(Cl)Cl)cc1)C(=O)O (stereo not given)
inactive	93%																	CC(C)(Oc1ccc(CCNC(=O)c2ccc(Cl)cc2)cc1)C(=O)O
100%	79%																	Cc1ccc(C)c(OCCCC(C)(C)C(=O)O)c1
99%	inactive	5.17	5.02	5.05	4.96	5.11	5.14	5.22	4.92									CCOC(=O)C(C)(C)Oc1ccc(Cl)cc1 [CLOFIBRATE]
100%	100%	7.64	7.39	7.49	7.21	7.57	7.62	7.74		6.49	6.57	6.70	6.82	6.80	6.44	6.60	6.89	CC(C)OC(=O)C(C)(C)Oc1ccc(C(=O)c2ccc(Cl)cc2)cc1 [FENOFIBRATE]
100%	96%	7.00	6.44	6.47	6.38	6.66	6.80	7.03		4.55	4.57	4.64	4.72	4.70	4.54	4.62	4.74	CC(C)(Oc1ccc(C(=O)c2ccc(Cl)cc2)cc1)C(=O)O [FENOFIBRIC ACID]
